Data set [1] has as its target T1, 17-beta-hydroxysteroid dehydrogenase type 3 (Homo sapiens) (UniProt P37058).
T1 sequence (whole entry): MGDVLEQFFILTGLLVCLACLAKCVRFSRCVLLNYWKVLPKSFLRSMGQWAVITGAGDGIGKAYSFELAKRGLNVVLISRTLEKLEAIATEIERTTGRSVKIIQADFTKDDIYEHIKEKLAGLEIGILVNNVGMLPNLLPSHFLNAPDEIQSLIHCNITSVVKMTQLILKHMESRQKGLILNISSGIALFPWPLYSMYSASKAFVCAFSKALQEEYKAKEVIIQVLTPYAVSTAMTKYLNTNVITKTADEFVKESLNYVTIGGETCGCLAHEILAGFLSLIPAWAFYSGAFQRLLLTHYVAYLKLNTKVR
Kind of data set: Inhibition of 17-beta-HSD3 (unknown origin) expressed in human LNCaP cells using [14C]-4-androstene-3,17-dione as substrate assessed as reduction of [14C]-testosterone level at 0.1 to 1 uM after 1 hr by TLC method. The format is cell-based. An outline of the steps: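 LNCaP cells stably transfected with 17β-HSD3, grown in RPMI-1640 with 10% FBS and hygromycin; hygromycin omitted for assay. 10,000 cells/well plated, incubated 2 days, then 15 nM [14C]-4-androstene-3,17-dione added with inhibitor in DMSO (final 0.05%).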

Data set [2] concerns the target T2, 17-beta-hydroxysteroid dehydrogenase type 3 (Homo sapiens, UniProt P37058).
T2 sequence (P37058 whole entry): T1 sequence (whole entry)
Nature of the data set: Inhibition of 17-beta-HSD3 (unknown origin) expressed in human LNCaP cells using [14C]-4-androstene-3,17-dione as substrate assessed as reduction of [14C]-testosterone level after 1 hr by TLC method.

Data set [3] has as its target T3, Androgen receptor (Homo sapiens, UniProt P10275).
T3 sequence (P10275 whole entry): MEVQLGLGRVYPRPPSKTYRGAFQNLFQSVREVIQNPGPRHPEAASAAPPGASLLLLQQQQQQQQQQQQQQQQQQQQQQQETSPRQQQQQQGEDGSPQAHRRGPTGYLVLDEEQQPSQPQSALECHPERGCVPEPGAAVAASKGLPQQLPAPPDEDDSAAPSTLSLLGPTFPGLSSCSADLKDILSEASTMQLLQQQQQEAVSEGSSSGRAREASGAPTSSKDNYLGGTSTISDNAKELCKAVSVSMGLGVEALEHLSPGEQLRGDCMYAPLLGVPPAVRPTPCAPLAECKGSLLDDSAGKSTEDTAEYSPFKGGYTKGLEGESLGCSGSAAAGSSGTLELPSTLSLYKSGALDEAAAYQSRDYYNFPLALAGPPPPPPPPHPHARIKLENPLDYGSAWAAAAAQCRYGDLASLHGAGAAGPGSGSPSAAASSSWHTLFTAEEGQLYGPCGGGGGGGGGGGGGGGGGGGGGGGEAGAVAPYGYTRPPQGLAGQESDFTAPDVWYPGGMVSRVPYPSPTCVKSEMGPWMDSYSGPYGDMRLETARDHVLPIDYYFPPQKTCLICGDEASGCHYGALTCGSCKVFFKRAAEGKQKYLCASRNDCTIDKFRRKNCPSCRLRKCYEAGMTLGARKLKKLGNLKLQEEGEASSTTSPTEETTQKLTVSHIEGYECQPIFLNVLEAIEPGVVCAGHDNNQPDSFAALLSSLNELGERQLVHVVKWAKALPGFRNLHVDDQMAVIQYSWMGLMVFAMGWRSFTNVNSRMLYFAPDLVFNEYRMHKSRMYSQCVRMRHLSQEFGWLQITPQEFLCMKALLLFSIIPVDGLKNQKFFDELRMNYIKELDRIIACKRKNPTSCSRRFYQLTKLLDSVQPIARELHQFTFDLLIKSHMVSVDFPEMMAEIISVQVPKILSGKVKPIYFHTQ
Kind of data set: Androgenic activity at AR in human LAPC4 cells assessed as cell growth at 0.1 uM after 3 days by MTS method relative to control. The format is cell-based. The note with it: 72 h. An outline of the steps:
(§1)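 LAPC-4 (AR+) cells, cultured in RPMI-1640 with FBS, L-glutamine and insulin, were switched to medium with 5% dextran-coated charcoal treated FBS. 10,000 cells/well, triplicate, were pre-incubated 24 h at 37 °C, then given compound diluted from DMSO stock for 3 days; vehicle DMSO controls. Growth read by MTS, expressed as % proliferation minus basal 100%.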

The target of data set [4] is T3, Androgen receptor. Kind of data set: Androgenic activity at AR in human LAPC4 cells assessed as cell growth at 0.5 uM after 3 days by MTS method relative to control. Format: cell-based. The note with it: 72 h. An outline of the steps:
as §1
(Tetrazolium dyes change colour on reduction, which living cells bring about.)

Data set [5] concerns the target T3, Androgen receptor. Kind of data set: Androgenic activity at AR in human LAPC4 cells assessed as cell growth at 1 uM after 3 days by MTS method relative to control. The format is cell-based. The note with it: 72 h. An outline of the steps: as §1
Data set [6] can be described thus: Metabolic stability in human liver microsomes assessed as parent compound remaining at 10 uM after 1 hr by HPLC-MS analysis. As to conditions: read-out: Stability. The format is ADME, microsome. An outline of the steps:
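Human liver microsomes (40 μg) were incubated with 10 μM substrate for 1 h at 37 °C, with or without 10 mM NADPH, in 50 mM Tris plus 10 mM MgCl₂. MeOH-quenched, centrifuged supernatants from 2 assays pooled for HPLC-MS with UV at 190 nm. % remaining = AUC with NADPH / AUC without NADPH × 100; mean of 4 independent experiments.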
Background: Liver microsomes are a subcellular fraction often used to study metabolism.

Calls of active or inactive are those of the source. The calls are words filed in the database; no cut-off is given here.

For `C[C@]12CC[C@@H](O)C[C@@H]1CC[C@@H]1[C@@H]2CC[C@@]2(C)C(=O)CC[C@@H]12`, the inhibition result in data set [1] is “inactive”.

As for `C[C@]12CC[C@H](O)C[C@H]1CC[C@@H]1[C@@H]2CC[C@@]2(C)C(=O)CC[C@@H]12`, the inhibition entry in data set [1] was “inactive”.

The term IC50 denotes the concentration that inhibits the measured activity by half. For `C[C@@H]1CN(S(=O)(=O)c2ccccc2C(F)(F)F)[C@@H](C)CN1C[C@@]1(O)CC[C@@]2(C)[C@@H](CC[C@@H]3[C@@H]2CC[C@]2(C)C(=O)CC[C@@H]32)C1`, in data set [2], the IC50 is 110 nM. The Activity on Androgen receptor [3] amounted to 96%; on Androgen receptor [4], 48%; on Androgen receptor [5], 33%.

`C[C@@H]1CN(S(=O)(=O)c2ccccc2C(F)(F)F)[C@@H](C)CN1C[C@]1(O)CC[C@@]2(C)[C@H](CC[C@@H]3[C@@H]2CC[C@@]2(C)C(=O)CC[C@@H]32)C1`: the IC50 in data set [2] turned out to be 150 nM. The Activity on Androgen receptor [3] amounted to 87.2%; at Androgen receptor [4], 72.3%; at Androgen receptor [5], 28.2%. The remaining at 1 h, 10 µM in data set [6] was 16.6%.

Regarding `C[C@@H]1CN(S(=O)(=O)c2ccccc2C(F)(F)F)[C@@H](C)CN1C` (relative stereo), in data set [1], the inhibition entry was “inactive”.

For the compound `C[C@@H]1CN(S(=O)(=O)c2ccccc2C(F)(F)F)[C@@H](C)CN1C[C@@]1(O)CC[C@@]2(C)[C@@H](CC[C@@H]3[C@@H]2CC[C@@]2(C)C(=O)CC[C@@H]32)C1`, in data set [2], the IC50 was 1090 nM. The Activity is 76.3% on Androgen receptor [3], 61.6% at Androgen receptor [4] and 51% on Androgen receptor [5]. In data set [6], the remaining at 1 h, 10 µM was found to be 29.4%.

The record behind these values is ChEMBL document CHEMBL4004871, “Impact of androstane A- and D-ring inversion on 17β-hydroxysteroid dehydrogenase type 3 inhibitory activity, androgenic effect and metabolic stability” (Bioorg Med Chem, 2017).
